Laboratory results taken from ChEMBL document CHEMBL1137779, “Discovery of 2-[5-(4-chloro-phenyl)-1-(2,4-dichloro-phenyl)-4-ethyl-1H-pyrazol-3-yl]-1,5,5-trimethyl-1,5-dihydro-imidazol-4-thione (BPR-890) via an active metabolite. A novel, potent and selective cannabinoid-1 receptor inverse agonist with high antiobesity efficacy in DIO mice” (J Med Chem, 2009).
Calls of active or inactive are those of the source. The calls are words filed in the database; no cut-off is given here.

Experiments:
[1] = species: Homo sapiens; assay: Selectivity ratio of IC50 for human recombinant CB2R to IC50 for human recombinant CB1R
Procedure, shortened: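 hCB1- or hCB2-transfected HEK 293 stable clones; purified membranes (0.2-8 μg) incubated with 0.75 nM [3H]CP-55,940 plus test compound in 50 mM Tris-HCl, 5 mM MgCl2, 1 mM EDTA, 0.3% BSA, pH 7.4, 1.5 h at 30 °C. Nonspecific binding with 1 μM CP-55,940. Filtration, bound radioactivity counted; IC50 by nonlinear regression. Mean ± SD of at least three independent experiments.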

[2] = molecular target: Cannabinoid receptor 2 (Homo sapiens, UniProt P34972); assay: Displacement of [3H]CP-55940 from human recombinant CB2R expressed in HEK293 cells; assay type: cell-based
[3] = molecular target: T1, Cannabinoid receptor 1 (Homo sapiens, UniProt P21554); assay: biochemical; assay type: cell-based, HEK293
[4] = molecular target: T1, Cannabinoid receptor 1; assay type: cell-based, HEK293
[5] = system: Mus musculus; assay: Induction of weight loss in diet induced obesity C57BL/6 mouse model at 0.1 mg/kg, po after 29 days relative to control; assay type: functional
Procedure, shortened: (§1)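 DIO mice, weight-matched into groups (n = 8/group), given vehicle (10% DMSO/10% Tween 80/80% H2O) or compound by oral gavage once daily for 29 days. Food intake and body weight recorded daily. Read-out is cumulative percentage body-weight change versus vehicle, reported as mean ± standard error.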

[6] = system: Mus musculus; assay: Induction of weight loss in diet induced obesity C57BL/6 mouse model at 0.03 mg/kg, po after 29 days relative to control; assay type: functional; procedure, shortened: as §1
[7] = system: Mus musculus; assay: Reduction of food intake in diet induced obesity C57BL/6 mouse model at 0.03 mg/kg, po after 29 days; assay type: functional, organism-based; set-up: dose 0.03 mg/kg
Procedure, shortened: (§2)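 Weight-matched DIO mice (n = 8/group) gavaged once daily with compound or vehicle (10% DMSO/10% Tween 80/80% H2O) for 29 days. Food consumed and body weight measured daily. Mean ± standard error.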

[8] = system: Mus musculus; assay: Induction of weight loss in po dosed diet induced obesity C57BL/6 mouse model assessed as minimum effective dose after 29 days; assay type: functional; procedure, shortened: as §1
[9] = system: Mus musculus; assay: Reduction of food intake in diet induced obesity C57BL/6 mouse model at 0.1 mg/kg, po after 29 days; assay type: functional, organism-based; set-up: dose 0.1 mg/kg; procedure, shortened: as §2
[10] = system: Rattus norvegicus; assay: Suppression of food intake in Wistar rat spontaneously feeding model at 0.3 mg/kg, po after 6 hrs
[11] = system: Mus musculus; assay: Reduction of food intake in diet induced obesity C57BL/6 mouse model at 0.3 mg/kg, po after 29 days; assay type: functional, organism-based; set-up: dose 0.3 mg/kg; procedure, shortened: as §2
[12] = system: Rattus norvegicus; assay: Induction of weight loss in diet induced obesity Wistar rat model at 0.1 mg/kg, po qd after 29 days relative to control; assay type: functional
[13] = system: Rattus norvegicus; assay: Induction of weight loss in diet induced obesity Wistar rat model at 0.3 mg/kg, po qd after 29 days relative to control; assay type: functional
[14] = system: Brain; assay: Drug level in brain of diet-induced obesity C57BL/6 mouse model at 0.3 mg/kg, po; assay type: ADME, organism-based; set-up: dose 0.3 mg/kg, route oral; details: in vivo
[15] = system: Mus musculus; assay: Induction of weight loss in diet induced obesity C57BL/6 mouse model at 0.3 mg/kg, po after 29 days relative to control; assay type: functional; procedure, shortened: as §1
[16] = system: Mus musculus; assay: Induction of weight loss in diet induced obesity C57BL/6 mouse model at 1 mg/kg, po after 29 days relative to control; assay type: functional; procedure, shortened: as §1
[17] = system: Brain; assay: Drug level in brain of diet-induced obesity C57BL/6 mouse model at 1 mg/kg, po; assay type: ADME, organism-based; set-up: dose 1 mg/kg, route oral; details: in vivo
[18] = system: Rattus norvegicus; assay: Suppression of food intake in Wistar rat spontaneously feeding model at 3 mg/kg, po after 6 hrs
[19] = system: Mus musculus; assay: Induction of weight loss in diet induced obesity C57BL/6 mouse model at 10 mg/kg, po qd relative to control; assay type: functional; procedure, shortened: as §1
[20] = system: Brain; assay: Drug level in brain of diet-induced obesity C57BL/6 mouse model at 10 mg/kg, po; assay type: ADME, organism-based; set-up: dose 10 mg/kg, route oral; details: in vivo

T1 sequence (P21554 whole entry): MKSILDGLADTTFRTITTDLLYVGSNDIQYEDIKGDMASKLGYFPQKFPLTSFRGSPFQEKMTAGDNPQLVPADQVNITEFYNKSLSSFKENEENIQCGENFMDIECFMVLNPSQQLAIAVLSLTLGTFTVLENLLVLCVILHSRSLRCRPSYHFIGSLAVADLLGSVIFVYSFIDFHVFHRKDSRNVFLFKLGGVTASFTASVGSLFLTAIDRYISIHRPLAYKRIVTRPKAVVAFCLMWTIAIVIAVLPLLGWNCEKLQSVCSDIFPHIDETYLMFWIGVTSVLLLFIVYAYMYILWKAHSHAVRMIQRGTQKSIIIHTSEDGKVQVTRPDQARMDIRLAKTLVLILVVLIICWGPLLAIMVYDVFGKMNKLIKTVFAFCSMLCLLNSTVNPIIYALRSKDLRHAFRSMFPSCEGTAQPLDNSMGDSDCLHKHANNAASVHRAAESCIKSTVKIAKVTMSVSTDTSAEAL
Sequence of Cannabinoid receptor 2 (P34972 whole entry): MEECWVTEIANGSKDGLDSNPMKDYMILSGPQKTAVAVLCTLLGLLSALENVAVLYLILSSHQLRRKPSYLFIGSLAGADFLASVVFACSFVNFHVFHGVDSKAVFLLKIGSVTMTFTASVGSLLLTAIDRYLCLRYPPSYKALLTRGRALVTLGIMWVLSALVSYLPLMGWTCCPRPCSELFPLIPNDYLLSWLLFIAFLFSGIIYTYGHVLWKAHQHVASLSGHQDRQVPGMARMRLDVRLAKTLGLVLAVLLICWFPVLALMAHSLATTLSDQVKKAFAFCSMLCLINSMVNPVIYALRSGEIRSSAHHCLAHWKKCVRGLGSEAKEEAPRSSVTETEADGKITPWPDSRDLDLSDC

| SMILES | Ratio IC50 [1] | IC50 [2] [nM] | IC50 [3] [nM] | also measured |
| --- | --- | --- | --- | --- |
| Cc1c(C2=NC(C)(C)C(=O)N2)nn(-c2ccc(Cl)cc2Cl)c1-c1ccc(Cl)cc1 | 66 | 3500 | 53.4 |  |
| CCc1c(C2=NC(=O)C(C)(C)N2C)nn(-c2ccc(Cl)cc2Cl)c1-c1ccc(Cl)cc1 | 213 | 2740 | 12.9 | EC50 [4]: 9.8 nM |
| CN1C(c2nn(-c3ccc(Cl)cc3Cl)c(-c3ccc(Cl)cc3)c2Br)=NC(=O)C1(C)C | 37 | 1570 | 42.5 |  |
| CN1C(c2nn(-c3ccc(Cl)cc3Cl)c(-c3ccc(Cl)cc3)c2C2CC2)=NC(=O)C1(C)C | 19 | 822 | 43.9 |  |
| CCc1c(C2=NC3(CCCCC3)C(=O)N2)nn(-c2ccc(Cl)cc2Cl)c1-c1ccc(Cl)cc1 | 40 | 497 | 12.3 |  |
| CCc1c(C2=NC(=S)C(C)(C)N2C)nn(-c2ccc(Cl)cc2Cl)c1-c1ccc(Cl)cc1 | 396 | 4750 | 12 | Activity [5]: 19.4%; Activity [6]: 14.7%; Activity [7]: Active; MED [8]: 0.03 mg/kg; Activity [9]: Active; EC50 [4]: 5.1 nM; Activity [10]: Active; Activity [11]: Active; Activity [12]: 5.1%; Activity [13]: 9.5%; Drug uptake [14]: 243 ng/g; Activity [15]: 25.4% |
| Cc1c(C2=NC(=O)C(C)(C)N2C)nn(-c2ccc(Cl)cc2Cl)c1-c1ccc(Br)cc1 | 23 | 1100 | 47.4 |  |
| Cc1c(C2=NC(=O)C(C)(C)N2C)nn(-c2ccc(Cl)cc2Cl)c1-c1ccc(C(F)(F)F)cc1 | 250 | 3970 | 15.9 | EC50 [4]: 81 nM |
| CCc1c(C2=NC(=O)C(C)(C)N2C)nn(-c2ccc(Cl)cc2Cl)c1-c1ccc(Br)cc1 | 47 | 768 | 16.3 |  |
| CCCN1C(c2nn(-c3ccc(Cl)cc3Cl)c(-c3ccc(Cl)cc3)c2C)=NC(=O)C1(C)C | 7 | 5510 | 854 |  |
| COc1ccc(-c2c(C)c(C3=NC(=O)C(C)(C)N3C)nn2-c2ccc(Cl)cc2Cl)cc1 | 5 | 1060 | 212 |  |
| Cc1c(C(=O)NC(=O)C(C)(C)N(C)C)nn(-c2ccc(Cl)cc2Cl)c1-c1ccc(Cl)cc1 | 35 |  | 82.9 |  |
| CCc1c(C2=NC3(CCCC3)C(=O)N2)nn(-c2ccc(Cl)cc2Cl)c1-c1ccc(Cl)cc1 | 94 | 1370 | 14.6 |  |
| C=CCN1C(c2nn(-c3ccc(Cl)cc3Cl)c(-c3ccc(Cl)cc3)c2C)=NC(=O)C1(C)C | 12 | 2880 | 249 |  |
| CCCCN1C(c2nn(-c3ccc(Cl)cc3Cl)c(-c3ccc(Cl)cc3)c2C)=NC(=O)C1(C)C | 4 | 4760 | 1110 |  |
| Cc1c(C2=NC(=O)C(C)(C)N2Cc2ccccc2)nn(-c2ccc(Cl)cc2Cl)c1-c1ccc(Cl)cc1 | 26 | 5130 | 197 |  |
| CCc1c(C2=NC(C)(C)C(=O)N2)nn(-c2ccc(Cl)cc2Cl)c1-c1ccc(Cl)cc1 | 314 | 10300 | 32.6 | Activity [16]: 27.4%; Drug uptake [17]: 1118 ng/g; MED [8]: 0.1 mg/kg; EC50 [4]: 20.2 nM; Activity [18]: Active |
| CN1C(c2cc(-c3ccc(Cl)cc3)n(-c3ccc(Cl)cc3Cl)n2)=NC(=O)C1(C)C | 24 | 7950 | 325 |  |
| CCc1c(C2=NC(C)(C)C(=O)N2C)nn(-c2ccc(Cl)cc2Cl)c1-c1ccc(Cl)cc1 | 128 | 4330 | 33.8 | EC50 [4]: 65.5 nM |
| Cc1c(C(=O)NN2CCCCC2)nn(-c2ccc(Cl)cc2Cl)c1-c1ccc(Cl)cc1 [RIMONABANT] |  |  |  | Activity [19]: 23.8%; Drug uptake [20]: 113 ng/g |
| Cc1c(C2=NC(=O)C(C)(C)N2C2CC2)nn(-c2ccc(Cl)cc2Cl)c1-c1ccc(Cl)cc1 | 21 | 1950 | 95.2 |  |
| Cc1c(C2=NC(=S)C(C)(C)N2C)nn(-c2ccc(Cl)cc2Cl)c1-c1ccc(Cl)cc1 | 143 | 901 | 6.3 | EC50 [4]: 8.5 nM |
| Cc1c(C2=NC(=O)C(C)(C)N2C)nn(-c2ccc(Cl)cc2Cl)c1-c1ccc(Cl)cc1 | 9 | 487 | 54.7 |  |
| Cc1c(C2=NC(C)(C)C(=O)N2C)nn(-c2ccc(Cl)cc2Cl)c1-c1ccc(Cl)cc1 | 97 | 3250 | 33.6 |  |
| CCc1c(C2=NC3(CCC3)C(=O)N2)nn(-c2ccc(Cl)cc2Cl)c1-c1ccc(Cl)cc1 | 139 | 3180 | 22.8 | EC50 [4]: 12.3 nM |
| CCN1C(c2nn(-c3ccc(Cl)cc3Cl)c(-c3ccc(Cl)cc3)c2C)=NC(=O)C1(C)C | 11 | 1170 | 107 |  |
